A short description of experiment [1]: Displacement of [3H]DTG from sigma2 receptor in rat liver membrane homogenates. Format: cell membranes. In outline: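 Run on rat liver membrane homogenate (~300 μg protein) with ~5 nM [3H]DTG plus 1 μM (+)-pentazocine to mask σ1 sites. 10 μM haloperidol defined nonspecific binding. IC50 came from nonlinear regression.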
Experiment [2] has as its target Sigma non-opioid intracellular receptor 1 (Cavia porcellus, UniProt Q60492). The experiment is described as follows: Displacement of (+)-[3H]pentazocine from sigma1 receptor in guinea pig brain membrane homogenates. Type of experiment: cell membranes. In short, it runs like this:
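Run on guinea pig brain membrane homogenate (~300 μg protein) with 5 nM (+)-[3H]pentazocine. 10 μM haloperidol defined nonspecific binding. IC50 came from nonlinear regression with a one-site fit.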

In experiment [3] the target is T1, Vesicular acetylcholine transporter (Homo sapiens, UniProt Q16572).
T1 sequence (Q16572 whole entry): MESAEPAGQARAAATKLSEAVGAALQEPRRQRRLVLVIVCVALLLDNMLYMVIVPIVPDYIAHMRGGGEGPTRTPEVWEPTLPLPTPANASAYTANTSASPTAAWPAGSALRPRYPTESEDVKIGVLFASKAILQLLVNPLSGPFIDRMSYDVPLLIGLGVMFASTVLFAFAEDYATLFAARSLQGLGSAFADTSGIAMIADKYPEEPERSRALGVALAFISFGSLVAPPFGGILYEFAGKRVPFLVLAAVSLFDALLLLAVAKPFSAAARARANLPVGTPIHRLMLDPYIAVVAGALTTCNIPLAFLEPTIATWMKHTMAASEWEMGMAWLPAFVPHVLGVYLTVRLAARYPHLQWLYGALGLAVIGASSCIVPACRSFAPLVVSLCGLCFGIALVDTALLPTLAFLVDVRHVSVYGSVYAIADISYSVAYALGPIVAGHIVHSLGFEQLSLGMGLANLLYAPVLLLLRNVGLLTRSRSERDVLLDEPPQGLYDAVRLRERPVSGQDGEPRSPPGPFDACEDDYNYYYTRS
In words: Displacement of [3H]-vesamicol from human VAChT after 24 hrs by liquid scintillation spectrometry analysis.

This is an account of results in ChEMBL document CHEMBL3596119, “Synthesis and biological characterization of a promising F-18 PET tracer for vesicular acetylcholine transporter” (Bioorg Med Chem, 2015).

A value given as a limit tells only on which side of the number the result lay.

Chain of Sigma non-opioid intracellular receptor 1 (Q60492 whole entry): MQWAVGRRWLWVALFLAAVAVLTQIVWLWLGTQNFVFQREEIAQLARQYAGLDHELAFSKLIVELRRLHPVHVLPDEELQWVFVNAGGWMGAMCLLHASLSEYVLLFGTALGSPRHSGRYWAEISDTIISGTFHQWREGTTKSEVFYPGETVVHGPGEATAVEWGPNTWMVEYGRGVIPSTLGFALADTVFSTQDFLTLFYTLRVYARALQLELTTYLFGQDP

With `O=C(c1ccc(F)cc1)C1CCN(C2Cc3c(cccc3OCCF)CC2O)CC1` (single isomer, unassigned; (-)), the Ki in experiment [1] was over 10 µM.
Still for that read-out and setting: the figure for `O[C@@H]1CCCC[C@H]1N1CCC(c2ccccc2)CC1` [VESAMICOL] is 0.346 µM.
Turning to `O=C(c1ccc(F)cc1)C1CCN([C@@H]2Cc3c(cccc3OCCF)C[C@H]2O)CC1` (racemic), the Ki is over 10 µM in experiment [1] and 0.821 µM in experiment [2].
In experiment [1], `O=C(c1ccc(F)cc1)c1cccc2c1C[C@@H](N1CCC(c3ccccc3)CC1)[C@H](O)C2` showed a Ki of 0.251 µM.
On the same count and under the same terms, in the case of `O=C(c1ccc(F)cc1)C1CCN(C2Cc3c(cccc3OCCF)CC2O)CC1` (single isomer, unassigned; (+)) it was 7.8 µM.
For `O=C(c1ccc(F)cc1)C1CCN([C@@H]2Cc3cccc(O)c3C[C@H]2O)CC1`, the Ki is 0.0562 µM in experiment [3], 2.6 µM in experiment [1] and 0.0287 µM in experiment [2].
Consider `O=C(c1ccc(F)cc1)C1CCN([C@@H]2Cc3cccc(OCCF)c3C[C@H]2O)CC1` (racemic), for which the figures for the Ki in experiment [1] and in experiment [2] were 7.15 µM and over 10 µM, respectively.
Take `O=C(c1ccc(OCCOCCOCCF)cc1)C1CCN([C@@H]2Cc3ccccc3C[C@H]2O)CC1`: the Ki in experiment [3] was 0.00123 µM; in experiment [1], over 10 µM; in experiment [2] it was over 10 µM.
On to `O=C(c1ccc(F)cc1)C1CCN([C@@H]2Cc3c(O)cccc3C[C@H]2O)CC1`, for which the Ki is 0.00464 µM in experiment [3], 1.85 µM in experiment [1] and 8.64 µM in experiment [2].
For `O=C(c1ccc(OCCOCCF)cc1)C1CCN([C@@H]2Cc3ccccc3C[C@H]2O)CC1` the same measures were 0.00087 µM, 8.2 µM and 1.58 µM.
Consider `O=C(c1ccc(OCCF)cc1)C1CCN([C@@H]2Cc3ccccc3C[C@H]2O)CC1`, for which the Ki came to 0.00174 µM in experiment [3], 1.89 µM in experiment [1] and 0.0132 µM in experiment [2].
